ChEMBL document CHEMBL1157851, “Design and synthesis of novel 3,4-disubstituted pyrazoles for nanomedicine applications against malignant gliomas” (Eur J Med Chem, 2010)

Experiment: Cytotoxicity against human U87MG cells after 24 hrs by MTT assay
Assay type: functional, cell-based, U-87MG ATCC
Settings: U-87 MG
Summary of the method: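 U87MG human glioblastoma cells were grown in EMEM with 10% FBS and 1% penicillin–streptomycin at 37 °C under humidified 5% CO₂, then seeded at 2 × 10³ cells/well. At about 50% confluence, cells were exposed to compounds at various concentrations (10 mmol/L DMSO stocks; DMSO control) for 24 h. MTT was then added for 3 h at 37 °C, formazan was dissolved in DMSO, and A540 was read. IC50 values are means of three experiments.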
COc1ccccc1C(=O)Nc1cn(-c2ccccc2)nc1-c1ccccc1 showed an IC50 of 81 µM.
Compound Cn1cc(NC(=O)CCCCCCCCCCCN)c(-c2ccccn2)n1 has an IC50 of 90 µM.
In the case of Cn1cc(NC(=O)CCCCCCCCCCO)c(-c2ccccn2)n1, the IC50 is reported as greater than 150 µM.
For COc1ccccc1C(=O)Nc1cn(C)nc1-c1ccccn1, the IC50 was 130 µM.
With CCCCCCCCCCCC(=O)Nc1cn(C)nc1-c1ccccn1 the IC50 was greater than 150 µM.
C[C@H](N)C(=O)Nc1cn(C)nc1-c1ccccn1 gave an IC50 greater than 150 µM.
Cn1cc(NC(=O)CCCCCCCCCCS)c(-c2ccccn2)n1 gave an IC50 greater than 150 µM.
O=C(CCCCCCCCCCO)Nc1cn(-c2ccccc2)nc1-c1ccccc1 gave an IC50 greater than 150 µM.
Cn1cc(NC(=O)c2ccccc2)c(-c2ccccn2)n1 showed an IC50 greater than 150 µM.
CCCCCCCCCCCC(=O)Nc1cn(-c2ccccc2)nc1-c1ccccc1 showed an IC50 of 81 µM.
For C[C@H](N)C(=O)Nc1cn(-c2ccccc2)nc1-c1ccccc1, the IC50 was greater than 150 µM.
With O=C(CCCCCCCCCCS)Nc1cn(-c2ccccc2)nc1-c1ccccc1 the IC50 was 90 µM.
In the case of NCCCCCCCCCCCC(=O)Nc1cn(-c2ccccc2)nc1-c1ccccc1, the IC50 is reported as 77 µM.
With O=C(Nc1cn(-c2ccccc2)nc1-c1ccccc1)c1ccccc1 the IC50 was greater than 150 µM.
